# Screening results (PubChem)
# APP 5'UTR act: activates APP 5'UTR luciferase reporter. 190,000 tested, 1% active. SH-SY5Y APP 5'UTR luciferase reporter, luminescence; zero percent = DMSO vehicle wells. activation, % at 2 µM;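 active means activation above a set limit, based on mean plus 3 SD of controls, cut at about 140% in these data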
# AHR activator: activators of human aryl hydrocarbon receptor; AHR-responsive luciferase reporter cells, luminescence; activation, % at 5 µM; 320,000 tested, 2.5% active; AID 2796; in the data active means activation above about 47%;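 further: 0% = vehicle wells and 100% = reference agonist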
# NF-kB expr up: NF-kB expression increase, human neuronal cells | NF-kB reporter expression; active compounds read high | fold change at 12.5 µM | 190,000 tested, 1.6% active | AID 1239; in the data active means fold change above about 3.3
# PERK inh: human PERK inhibition, primary cell-based screen; inhibition, % at 5.6 µM; 220,000 tested, 0.17% active; Q9NZJ5; CHO PERK-DD fusion, SEAP luminescence translation reporter;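 active means inhibition above the mean inhibition of all tested compounds plus 3 SD, set separately per screening campaign, cut at about 2.9% in these data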;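 further: PERK kinase domain activated by AP20187 dimerizer at 100 nM; 0% = DMSO with dimerizer and 100% = rapamycin at 8.4 µM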
# MDM2 E3 inh: inhibitors of human Mdm2 E3 ubiquitin ligase. Q00987. cell-based MDM2 ubiquitination luciferase reporter, 2 h; 0 = plate control, 100 = twice control, blank-subtracted. signal enhancement, % at 5 µM. 210,000 tested, 0.11% active. AID 1230;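 active means signal enhancement of 30% or more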;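 further: luminescence tracks abundance of the self-degrading MDM2-luciferase fusion protein; higher signal means inhibition of MDM2 E3 ligase activity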
# Target sequence (Q00987 whole entry, looked up, the tested form may be a part): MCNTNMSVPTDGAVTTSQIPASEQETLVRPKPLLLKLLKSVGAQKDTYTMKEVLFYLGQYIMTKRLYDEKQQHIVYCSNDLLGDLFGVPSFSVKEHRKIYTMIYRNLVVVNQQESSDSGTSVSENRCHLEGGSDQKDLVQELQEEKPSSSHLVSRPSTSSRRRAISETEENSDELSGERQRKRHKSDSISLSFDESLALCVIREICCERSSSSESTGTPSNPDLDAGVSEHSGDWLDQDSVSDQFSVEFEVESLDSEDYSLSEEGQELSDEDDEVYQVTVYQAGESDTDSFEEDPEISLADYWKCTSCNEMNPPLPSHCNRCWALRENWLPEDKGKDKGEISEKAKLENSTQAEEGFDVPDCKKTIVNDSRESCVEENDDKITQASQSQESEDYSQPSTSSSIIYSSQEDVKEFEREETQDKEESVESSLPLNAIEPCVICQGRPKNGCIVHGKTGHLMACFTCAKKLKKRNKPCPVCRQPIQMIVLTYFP
#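 Buffer or medium: Cells held in DMEM | Assay system: Stable mammalian line carrying autodegrading MDM2–luciferase fusion reporter | Quantity: 2000 cells/well | Times: 4 h settle plus 2 h compound, 37 °C | Doses: One concentration, 5 µM, with 0.2% DMSO | Technique: Luminescence with SteadyLite reagent, 15 min at room temperature | Benchmarks: Plate controls and plate blanks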
# STAT1 activator: STAT1 signaling activation; NIH 3T3 STAT1-luciferase reporter, IFN-gamma, luminescence; 100% = IFN-gamma alone, no compound; activation (% of control), % at 5.5 µM; 200,000 tested, 2.6% active; AID 932;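 active means activation above the screen-wide mean activation plus 3 SD, cut at about 130% in these data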;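 further: raw ratio to IFN-gamma control signal so 100% means no change and 0% no light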
# Starred values were filed as active, the others as inactive; . = not tested or not shown. Sampled rows, rich in hits. Any-hit rate of the full collection: about 4.5%.
SMILES,APP 5'UTR act,AHR activator,NF-kB expr up,PERK inh,MDM2 E3 inh,STAT1 activator
CCOC(=O)CC(=O)CSc1nnc2sc3ccccc3n12,3,26,1.6,0,-2,96
O=C(NCCOc1ccccc1F)c1cc(F)c(F)cc1Cl,124,0,3.2,1,-50,134*
NC(=O)c1sc2nc(-c3cccnc3)ccc2c1N,.,-6,.,-1,-13,.
CCN(Cc1ccccc1)C(=O)c1nn(-c2ccc(OC)cc2)c(=O)c2c1c1ccccc1n2C,0,12,0.36,0,-17,99
Oc1c(Br)cc(C=Nc2ccc3nc(-c4ccccc4)[nH]c3c2)c(O)c1Br,70,26,0.83,1,-26,133*
Cn1cc(Br)c(C(=O)Nc2sc3c(c2C(N)=O)CCCC3)n1,.,2,.,.,.,.
Cc1cccc(-n2c(=O)[nH]c3c(C(N)=O)nc(CC(C)C)nc32)c1,1,30,1.3,2,-10,95
COc1cccc(OCc2nc3ccccc3[nH]2)c1,131,22,3.4*,0,-22,126
O=C(N/N=C\c1cn[nH]c1-c1ccccc1)c1cccnc1,-9,72*,1.1,0,-23,109
COc1ccccc1NC(=O)c1ccc(NC(=O)CN2CCCC2)cc1,9,53*,1.1,0,-9,94
CC(C)CC(=O)Nc1ccc(-c2nc3ccccc3c(=O)o2)cc1,7,1,1.3,0,0,83
COc1ccc(C(=O)CSc2nccn2C)cc1,.,19,.,.,.,.
O=c1[nH]c(-c2cccnc2)nc2sc(-c3ccccc3)cc12,-75,75*,0.97,0,-1,114
O=C(CC1CCCC1)Nc1nc2ccccc2[nH]1,91,39,2.3,0,-6,144*
COc1cc(NC(=O)C/C(C)=N/NC(=O)c2cccc(O)c2)c(OC)cc1Cl,58,82*,1.5,-1,-45,106
CCN1CCc2c(C#N)c(N3CCCCC3)nc(NCc3ccccc3)c2C1,-2,3,2.6,-1,-4,108
COc1cc(/C=N/NC(=O)c2cc(-c3ccccc3)sc2N)cc(OC)c1OC,.,49*,.,-2,-18,.
CC1CCC/C(=N\Nc2ccc(Cl)c(C(=O)O)c2)C1 (stereo not drawn),217*,10,1.7,1,11,111
N#CC(C#N)=C/C(C#N)=C(/N)N1CCN(c2ccc(Cl)cc2)CC1,16,-12,1.1,0,-15,100
O=C(Oc1ccc(/C=N/O)cc1)c1ccccc1Cl,61,-2,2,2,-3,142*
COc1ccc(S(=O)(=O)Nc2cc3c(cc2C(C)=O)OCO3)cc1,-14,-1,1.2,0,-8,97
Cc1c(OCc2ccc([N+](=O)[O-])cc2)ccc2c3c(c(=O)oc12)CCC3,192*,-6,0.87,1,0,108
Cc1c(NC(=O)c2ccc(Cl)nc2)cccc1-c1nc2cccnc2s1,.,18,.,-3,-6,.
Cc1[nH]c2ccccc2c1/C=N/NC(=O)c1ccccc1,.,68*,.,.,.,.
Cc1ccc(SCc2cc(=O)n3ccsc3n2)c(C)c1,52,1,2.2,1,-23,134*
SMILES,APP 5'UTR act,AHR activator,NF-kB expr up,PERK inh,MDM2 E3 inh,STAT1 activator
O=S(=O)(NCC1CCN(c2ccc(S(=O)(=O)N3CCOCC3)cc2)CC1)c1ccc(F)cc1,.,-5,.,.,.,.
O=[N+]([O-])c1ccc2c(c1)nc1n2CCN(C2CCCCC2)C1,91,3,.,0,.,144*
C=CCN=c1scc(C)n1/N=C/c1ccc(O)c(O)c1,8,45,2,-1,-8,111
COc1ccccc1OCCn1c(=O)sc2ccccc21,20,4,1.3,-1,-10,102
Cc1nnc(NC(=O)C2CC(=O)N(c3ccccc3)C2)s1 (stereo not drawn),.,1,.,.,.,.
CCCCCCN(C(=O)CCCCCN1C(=O)NC(c2cccc([N+](=O)[O-])c2)C(C(=O)OCc2ccccc2)=C1C)C(C(=O)NCCCC)c1ccc(OCC(=O)OC)c(C(=O)OC)c1 (stereo not drawn),.,2,.,.,6,.
CCCSc1nnc2nc3c(nn12)c1ccccc1n3C,6,50*,0.99,0,9,101
NCCCn1c(C(=O)c2cc(Cl)c(N)c(Cl)c2)c2ccc(C(F)(F)F)cc2[n+]1[O-],.,57*,.,.,.,.
Cc1nc2ccccc2nc1SCC(=O)c1ccccc1,7,48*,1,0,-9,89
Cc1[nH]c2ccc(C(=O)N3CCCC3)cc2c1C,.,4,.,.,.,.
CC(C)(C)c1ccc(S(=O)(=O)N2CCN(CC(=O)NC(=O)NC3CCCCC3)CC2)cc1,.,2,.,.,.,.
Cc1nn(CC(=O)NCCCc2ccccc2)c(C)c1[N+](=O)[O-],12,0,1.2,1,9,95
CC(NCc1ccccc1)c1ccccc1O (stereo not drawn),.,-2,.,1,-23,.
CC(C)N=C1NN=C(c2ccc(F)cc2)CS1,136*,13,3.5*,2,-56,102
O=C(COc1ccccc1F)Nc1ccccc1C(=O)NC1CC1,.,3,.,.,.,.
O=C1NC(=O)/C(=C\c2ccccc2OCc2ccc([N+](=O)[O-])cc2)N1,-23,72*,1.1,-1,-14,103
O=C(CN1C2=NCCCN2c2ccccc21)c1cccs1,-2,3,1,-1,-18,100
O=C(/C=C/c1ccc2c(c1)OCO2)Nc1ccc(Cl)cn1,162*,9,3,1,-17,132*
Nc1n[nH]c(-c2ccccc2)n1,16,5,0.95,1,-20,98
COc1ccc(-c2sc(Nc3ccccc3)n[n+]2-c2ccccc2)cc1Br,.,64*,.,.,.,.
COc1cccc(NC(=O)COC(=O)CCC2CCCC2)c1,.,2,.,.,.,.
Cc1cc(C)cc(OCCNC(=O)c2cc(S(=O)(=O)N3CCOCC3)ccc2F)c1,.,7,.,.,.,.
C=CCNC(=O)C1CC1(c1cccc(C)c1)c1cccc(C)c1 (stereo not drawn),.,0,.,.,.,.
CC(=O)[C@H]1[C@@H]2C(=O)N(c3cccc(Cl)c3)C(=O)[C@@H]2[C@H]2c3ccccc3C=CN21,7,39,1.3,1,-29,98
CCCc1cc(C(=O)NNC(=S)Nc2cccc(C)c2)cs1,110,9,2.1,1,-6,142*
O=C(N/C(=C\c1cccc([N+](=O)[O-])c1)C(=O)N1CCOCC1)c1ccc([N+](=O)[O-])cc1,0,-2,0.68,1,-23,131*
COc1ccc(-c2cccc(NC(=O)c3ccc4c(c3)OCO4)c2)nn1,.,65*,.,.,.,.
COc1cccc(OC)c1NC(=O)Cc1nn(C)c(=O)c2ccccc12,3,4,0.95,-1,1,97
Nc1ccc(N=Nc2ccccc2)c(N)n1,49,3,2.1,0,.,111
Cc1ccc(CN2CN(S(=O)(=O)c3cccs3)c3nc4ccccc4nc32)cc1,6,-1,6.4*,-1,-25,142*
